# Pf Dd2 growth = blocks growth of Plasmodium falciparum Dd2 parasites | P. falciparum Dd2 growth, SYBR Green, 72 h; hits give low values | activity change, % at 10 µM | 94,000 tested, 2.3% active; in the data active = activity change below about -80%; inconclusive = no clear call, values can overlap the other calls
# IDH1 R132H inh = IDH1 R132H (human) inhibition; O75874; IDH1 R132H reductase, diaphorase/resazurin fluorescence, 60 min; inhibition, % at 10 µM; 70,000 tested, 0.18% active; AID 624101; in the data active = inhibition above about 34%; inconclusive = no clear call, values can overlap the other calls; inactive = below about 11%;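 also: 0% = DMSO and 100% = no enzyme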
# Tcruzi prolif = inhibitors of T. cruzi proliferation | T. cruzi beta-gal in NIH3T3, GalScreen luminescence, 90 h | AID 624255 | 77,000 tested, 5.9% active | inhibition, % at 8.34 µM;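 active = mean inhibition above about 93%, with at least 55% of replicates each passing it, limit read from the data, passing the limit was not always enough; inconclusive = only one of those two conditions holds; inactive = neither condition holds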
# GASC1 inh = inhibitors of human demethylase GASC-1 KDM4C; Q9H3R0; inhibition, % at 12.5 µM; GST-KDM4C 2-372, H3K9me3 peptide, LANCE TR-FRET; 96,000 tested, 0.15% active;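 active = mean replicate inhibition above about 25%, with at least 55% of replicates also reaching it, limit read from the data, passing the limit was not always enough; inconclusive = only one of those two conditions met; inactive = neither condition met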
# Target sequence (Q9H3R0 2-372 limits assumed): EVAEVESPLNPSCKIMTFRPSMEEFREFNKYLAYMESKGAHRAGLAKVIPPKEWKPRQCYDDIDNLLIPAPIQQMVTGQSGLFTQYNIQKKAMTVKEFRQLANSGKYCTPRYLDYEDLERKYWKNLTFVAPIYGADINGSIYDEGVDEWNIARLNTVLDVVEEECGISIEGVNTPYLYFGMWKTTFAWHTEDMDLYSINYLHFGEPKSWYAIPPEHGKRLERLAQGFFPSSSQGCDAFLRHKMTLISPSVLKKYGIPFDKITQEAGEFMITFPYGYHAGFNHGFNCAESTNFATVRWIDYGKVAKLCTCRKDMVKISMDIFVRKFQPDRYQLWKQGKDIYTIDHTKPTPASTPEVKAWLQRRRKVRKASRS
#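 System – N-terminal GST-fused human GASC-1 (KDM4C) fragment, residues 2-372 · Input – enzyme final amount 10 nM · Technique – LANCE TR-FRET, Eu antibody, ULight-streptavidin, EDTA, ex 340 nm, em 618/671 nm · Medium – HEPES buffer, pH 7.5, plus ascorbate · Incubation – enzyme reaction 30 min, then detection 60 min, both room temperature · Reagent – H3K9me3 peptide with Fe(II)/2OG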
# * marks the source's active call; other numbers are inactive results; u = inconclusive; x = not tested or not shown; ! = repeats disagree. The list is not random: actives were taken first. Their share in the collection is about 5.8%.
SMILES,Pf Dd2 growth,IDH1 R132H inh,Tcruzi prolif,GASC1 inh
COc1ccc2c3c([nH]c2c1)[C@@H](CO)N(Cc1nccs1)CC31CCN(Cc2nccs2)CC1,-90*,x,x,-2
C[C@@H]1CN([C@H](C)CO)C(=O)c2cc(NC(=O)CCCN(C)C)ccc2O[C@H]1CN(C)S(=O)(=O)c1ccc(F)cc1,11,x,39,3
CCC(=O)N1CCC2(CC1)CN(C(C)=O)[C@@H](CO)c1[nH]c3cc(OC)ccc3c12,1,x,x,-1
C[C@H]1CN([C@@H](C)CO)C(=O)Cc2cc(NC(=O)C3CC3)ccc2O[C@@H]1CN(C)Cc1ccc(-c2ccccc2)cc1,-20,3,92,0
C[C@H](CO)N1C[C@H](C)[C@@H](CN(C)Cc2ccc(C(F)(F)F)cc2)Oc2ccc(NC(=O)CCC(F)(F)F)cc2CC1=O,-33,0,x,0
C[C@H](CO)N1C[C@H](C)[C@H](CN(C)S(=O)(=O)c2cccs2)Oc2ccc(NC(=O)Cc3cn(C)c4ccccc34)cc2C1=O,-86*,-1,88,-1
CC(C)CC#Cc1ccc([C@H]2[C@H](CO)N3CCCCN(C(=O)c4ccc5c(c4)OCO5)C[C@@H]23)cc1,-29,x,84,-1
O=C(C[C@H]1CC[C@@H]2[C@H](COC[C@H](O)CN2Cc2cccc(F)c2)O1)NCC1CCCCC1,8,x,-34,2
O=C(c1ccc(F)cc1)N1CC(=O)N2[C@H](CO)[C@@H](c3ccc(C#Cc4ccc(F)cc4)cc3)[C@H]2C1,-29,x,x,-1
O=S(=O)(c1ccccc1)N1CC2(C1)[C@@H](c1ccccc1)[C@@H](CO)N2CC1CCCC1,-38,x,x,x
O=C(C[C@@H]1CC[C@H]2[C@@H](COC[C@H](O)CN2S(=O)(=O)c2ccc(Cl)cc2)O1)N[C@H]1CCN(Cc2ccccc2)C1,-26,x,22,1
COc1ccc(-c2ccc3c(c2)O[C@H](CN(C)C(C)=O)[C@@H](C)CN([C@H](C)CO)S3(=O)=O)cc1,14,54*,53,56*
C[C@@H]1CN([C@H](C)CO)C(=O)c2cc(NC(=O)Nc3ccccc3)ccc2O[C@@H](C)CCCCO[C@@H]1CN(C)C(=O)NC1CCCCC1,-85*,x,-21,-1
O=C(c1cccnc1)N1C[C@@H]2[C@H](c3ccccc31)[C@H](CO)N2C(=O)Nc1cccc(F)c1,8,x,-20,6
C[C@H]1CN([C@@H](C)CO)C(=O)c2c(c3ccccc3n2C)-c2ccccc2CO[C@@H]1CN(C)S(=O)(=O)c1ccc(Cl)cc1,-85*,x,58,-1
CN1c2ccc(C#Cc3cccnc3)cc2[C@@H]2[C@@H](CCN2C(=O)C2CCC2)[C@@H]1CO,-87*,x,x,1
C[C@H]1CN([C@@H](C)CO)S(=O)(=O)c2ccc(-c3ccc(F)cc3)cc2O[C@H]1CN(C)CC1CC1,-82*,-4,x,5
COc1ccccc1C#Cc1ccc([C@@H]2[C@@H](CO)N(C(=O)C3CCCC3)[C@H]2C#N)cc1,-88*,x,x,1
C[C@@H]1CN([C@H](C)CO)C(=O)c2c(c3ccccc3n2C)-c2ccccc2CO[C@@H]1CN(C)C(=O)c1cc(Cl)cc(Cl)c1,-92*,x,x,-2
C[C@@H]1CCCCO[C@@H](CN(C)C(=O)Nc2ccc(C(F)(F)F)cc2)[C@@H](C)CN([C@H](C)CO)C(=O)c2cc(NC(=O)Nc3ccc(F)cc3)ccc2O1,-71,-1,x,-1
C[C@@H]1CCCCO[C@@H](CN(C)Cc2ccc(C(F)(F)F)cc2)[C@H](C)CN([C@H](C)CO)C(=O)c2cc(NC(=O)CCCN(C)C)ccc2O1,-89*,1,77,6
COc1ccc(S(=O)(=O)Nc2ccc3c(c2)CC(=O)N([C@@H](C)CO)C[C@H](C)[C@@H](CN(C)Cc2ccc(C(=O)Nc4ccccc4N)cc2)O3)cc1,-88*,0,x,-2
Cc1ccc(S(=O)(=O)N(C)C[C@@H]2OCCCC[C@@H](C)Oc3ccc(NC(=O)Nc4ccc(F)cc4)cc3C(=O)N([C@H](C)CO)C[C@@H]2C)cc1,-84*,0,x,x
N#C[C@@H]1[C@H](c2ccccc2-c2cccc(F)c2)[C@H](CO)N1C(=O)C1CC1,-83*,x,x,0
COc1cccc(-c2ccc3c(c2)O[C@@H](CN(C)C(=O)C2CCOCC2)[C@H](C)CN([C@@H](C)CO)S3(=O)=O)c1,-3,-1,x,0
SMILES,Pf Dd2 growth,IDH1 R132H inh,Tcruzi prolif,GASC1 inh
COc1ccccc1-c1cccc(-c2nc(C(=O)Nc3nccs3)cc3c2[C@H](CCO)N(C(=O)CC2CC2)C3)c1,-86*,x,x,6
COc1ccc(-c2ccccc2[C@H]2[C@@H](C#N)N(C(=O)C3CCCC3)[C@@H]2CO)cc1,-98*,x,x,-1
C[C@@H]1CN([C@@H](C)CO)C(=O)c2cccc(NS(=O)(=O)c3ccc(Cl)cc3)c2O[C@@H]1CN(C)Cc1ccc(C(=O)Nc2ccccc2N)cc1,-92*,x,99,-1
C[C@@H]1CN([C@H](C)CO)C(=O)c2cc(NC(=O)Nc3ccc(C(F)(F)F)cc3)ccc2O[C@@H](C)CCCCO[C@H]1CN(C)Cc1ccc(C(F)(F)F)cc1,u,1,84,-2
COc1ccc(NC(=O)Nc2ccc3c(c2)C(=O)N([C@H](C)CO)C[C@H](C)[C@H](CN(C)Cc2ccc(C(=O)Nc4ccccc4N)cc2)OCCCC[C@@H](C)O3)cc1,-87*,0,x,2
CS(=O)(=O)N1[C@@H](C#N)[C@H](c2ccc(C#CC3CC3)cc2)[C@@H]1CO,-28,x,66,-5
O=C(c1ccc2c(c1)OCO2)N1CCCCN2[C@H](C1)[C@H](c1ccc(-c3ccccc3)cc1)[C@@H]2CO,-14,x,57,0
C[C@H](CO)N1C[C@H](C)[C@H](CN(C)Cc2ccc(-c3ccccc3)cc2)Oc2ccc(NC(=O)CCCN(C)C)cc2CC1=O,-36,2,x,0
C[C@@H]1CN([C@H](C)CO)C(=O)c2cc(NC(=O)Nc3cccc4ccccc34)ccc2O[C@@H](C)CCCCO[C@H]1CN(C)Cc1ccc2c(c1)OCO2,-87*,-1,76,-1
OC[C@@H]1[C@H](c2ccccc2)C2(CN(Cc3ccccc3)C2)N1Cc1ccncc1,-53,x,x,2
C/C=C/c1ccc2c(c1)[C@H]1[C@H](CCN1C(=O)c1ccc(F)cc1)[C@H](CO)N2,-89*,x,x,0
CO[C@H]1CN(C)C(=O)c2cc(NC(=O)C3CC3)ccc2OC[C@H](C)N(CCc2ccccc2)C[C@@H]1C,-43,x,27,2
